Test results reported in ChEMBL document CHEMBL4190353, “Synthesis, structure-activity relationships and preliminary mechanism of action of novel water-soluble 4-quinolone-3-carboxamides as antiproliferative agents” (Eur J Med Chem, 2017).
Active and inactive are the calls of the source. No cut-off for these calls is given here.

Columns and labels:
MCF7 = assay: Cytotoxicity against human MCF7 cells assessed as reduction in cell viability incubated for 24 hrs by MTT assay; assay type: functional, cell-based; settings: MCF7, 24 h
Procedure, shortened: (§1)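 Cells were kept in McCoy's 5A with 10% fetal bovine serum, streptomycin and 100 units·mL⁻¹ penicillin at 37 °C under 5% CO₂/95% air. Viability was read by MTT optical density. IC50 is the concentration that lowers optical density by 50% relative to untreated cells. Values are means with SD of at least three independent determinations.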

BGC-823 = assay: Cytotoxicity against human BGC823 cells assessed as reduction in cell viability incubated for 24 hrs by MTT assay; assay type: functional, cell-based; settings: BGC-823, 24 h; procedure, shortened: as §1
HCT-116 [1] = assay: Induction of apoptosis in human HCT116 cells assessed as viable cells level at 4 uM incubated for 24 hrs by Annexin V-FITC/PI staining based cytometry (reference value: 96.6%); assay type: functional
HCT-116 [2] = assay: Induction of apoptosis in human HCT116 cells assessed as late apoptotic cells level at 4 uM incubated for 24 hrs by Annexin V-FITC/PI staining based cytometry (reference value: 0.5%); assay type: functional
HCT-116 [3] = assay: Induction of apoptosis in human HCT116 cells assessed as necrotic cells level at 4 uM incubated for 24 hrs by Annexin V-FITC/PI staining based cytometry (reference value: 1.6%); assay type: functional
HCT-116 [4] = assay: Induction of apoptosis in human HCT116 cells assessed as subG1 phase cells level at 2 uM incubated for 24 hrs by […]PI staining based cytometry (reference value: 1%); assay type: functional
Procedure, shortened: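 Cells were treated for 24 h, then fixed in 75% ethanol at -20 °C overnight. RNA was digested with 0.2 mg/mL RNase A for 30 min at 37 °C. Cells were stained with 50 µg/mL PI for 30 min in the dark, and DNA content was read by flow cytometry.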

HCT-116 [5] = assay: Induction of apoptosis in human HCT116 cells assessed as viable cells level incubated for 48 hrs by Annexin V-FITC/PI staining based cytometry (reference value: 98.7%); assay type: functional
HCT-116 [6] = assay: Induction of apoptosis in human HCT116 cells assessed as necrotic cells level incubated for 48 hrs by Annexin V-FITC/PI staining based cytometry (reference value: 0.2%); assay type: functional
HCT-116 [7] = assay: Induction of apoptosis in human HCT116 cells assessed as viable cells level pre-incubated with 20 uM pan-caspase inhibitor Z-VAD-FMK for 5 hrs followed by compound addition and further incubated for 48 hrs by Annexin V-FITC/PI staining based cytometry (reference value: 98.7%); assay type: functional
HCT-116 [8] = assay: Induction of apoptosis in human HCT116 cells assessed as early apoptotic cells level pre-incubated with 20 uM pan-caspase inhibitor Z-VAD-FMK for 5 hrs followed by compound addition and further incubated for 48 hrs by Annexin V-FITC/PI staining based cytometry (reference value: 1.1%); assay type: functional; set-up: scale not given: the % may be the effect or the level left
HCT-116 [9] = assay: Induction of apoptosis in Bax-/- human HCT116 cells assessed as increase in cleaved PARP level pre-incubated with 20 uM pan-caspase inhibitor Z-VAD-FMK for 5 hrs followed by compound addition and further incubated for 48 hrs by Western blot method; assay type: functional, cell-based
Procedure, shortened: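 Cells were pretreated for 5 h with DMSO or 20 µM Z-VAD-FMK before compound exposure. Lysates were made in SDS buffer and quantified by BCA. Proteins were run on 10% SDS-PAGE, transferred to PVDF, and probed with cleaved PARP (1:1000) and GAPDH (1:5000) loading control, with ECL detection.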

HCT-116 [10] = assay: Induction of apoptosis in Bax-/- human HCT116 cells assessed as early apoptotic cells level incubated for 48 hrs by Annexin V-FITC/PI staining based cytometry (reference value: 6.8%); assay type: functional
Procedure, shortened: (§2)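 Cells were plated at 5×10^5 per well and treated once 80% confluent. After trypsinisation and two washes in ice-cold PBS (pH 7.4), cells were stained with Annexin V-FITC and PI for 15 min at room temperature in the dark. Analysis was by flow cytometry. The legend gives vehicle or 4 µM for the p53-/- and Bax-/- lines.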

HCT-116 [11] = assay: Induction of apoptosis in Bax-/- human HCT116 cells assessed as necrotic cells level incubated for 48 hrs by Annexin V-FITC/PI staining based cytometry (reference value: 0.2%); assay type: functional; procedure, shortened: as §2
HCT-116 [12] = assay: Induction of apoptosis in Bax-/- human HCT116 cells assessed as increase in cleaved PARP level at 4 to 16 uM by Western blot method; assay type: functional, cell-based
Procedure, shortened: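 Lysates were made in SDS buffer (2% SDS, 50 mM Tris-HCl pH 6.8) and quantified by BCA. Equal protein was run on 10% SDS-PAGE and transferred to PVDF. Membranes were blocked in 5% milk, probed overnight at 4 °C for cleaved PARP (1:1000) with GAPDH (1:5000), and detected with HRP secondary antibody and ECL.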

HCT-116 [13] = assay: Induction of apoptosis in p53-/- human HCT116 cells assessed as early apoptotic cells level at 4 uM incubated for 48 hrs by Annexin V-FITC/PI staining based cytometry (reference value: 2.9%); assay type: functional; procedure, shortened: as §2
HCT-116 [14] = assay: Induction of apoptosis in p53-/- human HCT116 cells assessed as necrotic cells level at 4 uM incubated for 48 hrs by Annexin V-FITC/PI staining based cytometry (reference value: 0.8%); assay type: functional
Procedure, shortened: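 HCT116 p53-/- cells (Vogelstein line) in McCoy's 5A with 10% FBS, 37 °C, 5% CO2. Seeded at 5×10^5 in 6-well plates, treated with vehicle or 4 μM at 80% confluence. After treatment, trypsinised, washed twice in ice-cold PBS pH 7.4, and stained in binding buffer with Annexin V-FITC and PI for 15 min at room temperature in the dark. Read by flow cytometry.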

HCT-116 [15] = assay: Induction of apoptosis in Bax-/- human HCT116 cells assessed as late apoptotic cells level at 4 uM incubated for 48 hrs by Annexin V-FITC/PI staining based cytometry (reference value: 0.2%); assay type: functional; procedure, shortened: as §2
HCT-116 [16] = assay: Inhibition of colony formation of p53-/- human HCT116 cells at 4 to 16 uM incubated for 24 hrs by crystal violet staining based photography; assay type: functional, cell-based
Procedure, shortened: (§3)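 Cells (HCT116, RKO, HCT116 p53-/-, HCT116 Bax-/-) seeded at 300 per well in 12-well plates for 48 h, then treated 24 h. Drug medium replaced with fresh medium; about 10 days later colonies stained 15 min with crystal violet, photographed and counted. Run in triplicate.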

HCT-116 [17] = assay: Inhibition of colony formation of Bax-/- human HCT116 cells at 4 to 16 uM incubated for 24 hrs by crystal violet staining based photography; assay type: functional, cell-based; procedure, shortened: as §3
HCT-116 [18] = assay: Induction of apoptosis in human HCT116 cells assessed as increase in cleaved PARP level pre-treated with 7.5 mM GSH for 6 hrs followed by 4 to 8 uM compound addition and further incubated for 24 hrs by Western blot method; assay type: functional, cell-based
HCT-116 [19] = assay: Induction of apoptosis in human HCT116 cells assessed as increase in cleaved PARP level pre-treated with 7.5 mM L-NAC for 6 hrs followed by 4 to 8 uM compound addition and further incubated for 24 hrs by Western blot method; assay type: functional, cell-based
Procedure, shortened: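 HCT116 cells were pretreated with H2O or 7.5 mM L-NAC for 6 h, then exposed to 0, 4 or 8 µM for 24 h. Lysates were made in SDS buffer and run on 10% SDS-PAGE. Blots were probed for cleaved PARP (1:1000) with GAPDH (1:5000) as control, and detected by ECL.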

CCN(CC)CCCNC(=O)c1cn(CCCc2ccccc2)c2cc(Cl)ccc2c1=O.Cl
IC50 (MCF7): 5.02 µM | IC50 (BGC-823): 4.92 µM | Activity (HCT-116 [1]): 52.7% | Activity (HCT-116 [2]): 4.8% | Activity (HCT-116 [3]): 4.3% | Activity (HCT-116 [4]): 6.5% | Activity (HCT-116 [5]): 62.5% | Activity (HCT-116 [6]): 4.6% | Activity (HCT-116 [7]): 80.4% | Activity (HCT-116 [8]): 14.2% | Activity (HCT-116 [9]): inactive | Activity (HCT-116 [10]): 33% | Activity (HCT-116 [11]): 0.2% | Activity (HCT-116 [12]): Active | Activity (HCT-116 [13]): 24.8% | Activity (HCT-116 [14]): 1.8% | Activity (HCT-116 [15]): 0.8% | inhibition (HCT-116 [16]): Active | inhibition (HCT-116 [17]): Active | Activity (HCT-116 [18]): inactive | Activity (HCT-116 [19]): inactive
